Consider 7 compounds from ChEMBL document CHEMBL4325889, “Natural products hybrids: 3,5,4'-Trimethoxystilbene-5,6,7-trimethoxyflavone chimeric analogs as potential cytotoxic agents against diverse human cancer cells” (Eur J Med Chem, 2019).

What all share (assay type): functional
The subject of one assay is NCI/ADR-RES. Put plainly: Growth inhibition of human NCI/ADR-RES cells at 10 uM after 48 hrs by SRB assay relative to control. Conditions: read-out: GI. The gist of the method: (§1)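 Screened at the National Cancer Institute by the standard NCI protocol using the sulforhodamine B assay, which measures cellular protein. Single dose of 10 µM. Result is percent growth inhibition; values above 100% mean cell number fell below the initial population. Values are the average of duplicates.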

A further assay concerns NCI-H226. Put plainly: Growth inhibition of human NCI-H226 cells at 10 uM after 48 hrs by SRB assay relative to control. Particulars: NCI-H226, 48 h, read-out: GI. The gist of the method:
as §1
In general terms: The SRB assay estimates cell density from bound dye.

Another assay relates to OVCAR-8. Put plainly: Growth inhibition of human OVCAR8 cells at 10 uM after 48 hrs by SRB assay relative to control. Particulars: OVCAR-8, 48 h, read-out: GI. The gist of the method:
as §1

The subject of the next assay is RXF 393. Put plainly: Growth inhibition of human RXF393 cells at 10 uM after 48 hrs by SRB assay relative to control. Particulars: RXF 393, 48 h, read-out: GI. The gist of the method: as §1
Another assay deals with PC-3. Put plainly: Growth inhibition of human PC3 cells at 10 uM after 48 hrs by SRB assay relative to control. Particulars: PC-3, 48 h, read-out: GI. Summed up: as §1
In another assay the test system is K562. Put plainly: Growth inhibition of human K562 cells at 10 uM after 48 hrs by SRB assay relative to control. Conditions: K562, 48 h, read-out: GI. The gist of the method:
as §1

For the next assay, the system named is HCC 2998. Put plainly: Growth inhibition of human HCC2998 cells at 10 uM after 48 hrs by SRB assay relative to control. Conditions: HCC 2998, 48 h, read-out: GI. The gist of the method:
as §1

Another assay deals with SK-MEL-5. Put plainly: Growth inhibition of human SK-MEL-5 cells at 10 uM after 48 hrs by SRB assay relative to control. Conditions: SK-MEL-5, 48 h, read-out: GI. The gist of the method: as §1
For another assay, the system named is UACC-62. Put plainly: Growth inhibition of human UACC62 cells at 10 uM after 48 hrs by SRB assay relative to control. Conditions: UACC-62, 48 h, read-out: GI. Summed up: (§2)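 NCI screen against its human cancer cell line panel by the standard NCI protocol, SRB protein stain. Single dose of 10 μM. Percent growth inhibition versus control; values above 100% mean the cell population fell below the starting number. Each value is the mean of duplicates.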

The subject of another assay is MDA-MB-435. Put plainly: Growth inhibition of human MDA-MB-435 cells at 10 uM after 48 hrs by SRB assay relative to control. Conditions: MDA-MB-435, 48 h, read-out: GI. The gist of the method:
as §1

The subject of a further assay is HL-60(TB). Put plainly: Growth inhibition of human HL-60(TB) cells at 10 uM after 48 hrs by SRB assay relative to control. Conditions: HL-60, 48 h, read-out: GI. Summed up: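 Run at NCI under its standard single-dose protocol against a leukemia cell panel. Cells were exposed to 10 µM; growth was read by sulforhodamine B staining of cellular protein and expressed as % growth inhibition versus untreated control. Values above 100% mean the cell population fell below the starting count (cytocidal). Each value is the average of duplicates.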

For a further assay, the system named is DU-145. Put plainly: Growth inhibition of human DU145 cells at 10 uM after 48 hrs by SRB assay relative to control. Particulars: DU-145, 48 h, read-out: GI. The gist of the method:
as §1

The next assay relates to HCT-116. Put plainly: Growth inhibition of human HCT116 cells at 10 uM after 48 hrs by SRB assay relative to control. Conditions: HCT-116, 48 h, read-out: GI. The gist of the method: as §1
The subject of the next assay is SNB-19. Put plainly: Growth inhibition of human SNB19 cells at 10 uM after 48 hrs by SRB assay relative to control. Particulars: SNB-19, 48 h, read-out: GI. Summed up: as §2
The subject of another assay is BT-549. Put plainly: Growth inhibition of human BT549 cells at 10 uM after 48 hrs by SRB assay relative to control. Conditions: BT-549, 48 h, read-out: GI. Summed up:
as §1

For the next assay, the system named is OVCAR-5. Put plainly: Growth inhibition of human OVCAR5 cells at 10 uM after 48 hrs by SRB assay relative to control. Conditions: OVCAR-5, 48 h, read-out: GI. Summed up:
as §1

In a further assay the test system is OVCAR-3. Put plainly: Growth inhibition of human OVCAR3 cells at 10 uM after 48 hrs by SRB assay relative to control. Particulars: OVCAR-3, 48 h, read-out: GI. The gist of the method: as §1
For the next assay, the system named is SF-268. Put plainly: Growth inhibition of human SF268 cells at 10 uM after 48 hrs by SRB assay relative to control. Particulars: SF-268, 48 h, read-out: GI. Summed up: as §1

Turning to `COc1cc2oc(-c3cccc(C(=O)Nc4ccccc4)c3)cc(=O)c2c(O)c1OC`, the inhibition of growth at 10 µM in the assay on NCI/ADR-RES is 20.9%; with NCI-H226, 26.8%; with OVCAR-8, 84.6%; in the assay on RXF 393 it was 43.5%; in the assay on PC-3, 29%; in the assay with K562, 2.93%. In addition, the inhibition of growth at 10 µM in the assay with HCC 2998 amounted to 10.3%; with SK-MEL-5, 28.3%; with UACC-62, 61.1%; in the assay with MDA-MB-435, 41.7%; in the assay with HL-60(TB), 7.3%; in the assay with DU-145 it was 34.4%. Moreover, the inhibition of growth at 10 µM in the assay on HCT-116 was 53.7%; with SNB-19 it was 42.3%; in the assay with BT-549 it was 39.9%; in the assay with OVCAR-5, 5.59%; in the assay with OVCAR-3, 29.9%; with SF-268, 63%.

Consider `COc1ccc(C(=O)Nc2cccc(-c3cc(=O)c4c(OC)c(OC)c(OC)cc4o3)c2)cc1`, for which the inhibition of growth at 10 µM was 39.8% in the assay on NCI/ADR-RES; 30.1% with NCI-H226; 42.1% with OVCAR-8; 46.4% with RXF 393; 68.1% in the assay with PC-3; 79.4% with K562. Also, the inhibition of growth at 10 µM in the assay on HCC 2998 came to 29.7%; in the assay with SK-MEL-5 it was 49.8%; in the assay with UACC-62 it was 44.6%; with MDA-MB-435, 30.4%; with HL-60(TB), 55.2%; with DU-145 it was 43.5%. The inhibition of growth at 10 µM is 52.2% in the assay on HCT-116; 35.4% in the assay with SNB-19; 48.6% in the assay with BT-549; 4.43% in the assay on OVCAR-5; 33.2% with OVCAR-3; 41.6% in the assay with SF-268.

Take `COc1cc2oc(-c3cccc(C(=O)Nc4ccc5c(c4)OCO5)c3)cc(=O)c2c(O)c1OC`: the inhibition of growth at 10 µM in the assay with NCI/ADR-RES was 29.4%; with NCI-H226, 21.5%; in the assay with OVCAR-8, 69.4%; in the assay on RXF 393 it was 18.5%; in the assay with PC-3, 27.7%; in the assay on K562, 5.51%. For the same compound, the inhibition of growth at 10 µM in the assay with HCC 2998 was -4.53%; with SK-MEL-5, 16%; in the assay with UACC-62 it was 18.6%; in the assay on MDA-MB-435 it was 20.9%; with HL-60(TB) it was 5.71%; in the assay on DU-145, 19.6%. Moreover, the inhibition of growth at 10 µM in the assay on HCT-116 worked out at 43%; in the assay on SNB-19, 27.9%; in the assay with BT-549, 16%; with OVCAR-5, 11.1%; in the assay with OVCAR-3 it was 10.5%; in the assay on SF-268, 41.3%.

For the compound `COc1ccccc1NC(=O)c1cccc(-c2cc(=O)c3c(OC)c(OC)c(OC)cc3o2)c1`, the inhibition of growth at 10 µM amounted to 46.7% in the assay on NCI/ADR-RES; 37.2% with NCI-H226; 42.7% in the assay with OVCAR-8; 29.3% with RXF 393; 43.6% in the assay on PC-3; 51.2% with K562. The inhibition of growth at 10 µM in the assay with HCC 2998 amounted to 13.6%; in the assay on SK-MEL-5, 58.4%; with UACC-62 it was 46.5%; in the assay on MDA-MB-435, 22.4%; with HL-60(TB), 10.1%; with DU-145, 29.6%. Also, the inhibition of growth at 10 µM was 31.9% with HCT-116; 17.5% with SNB-19; 44.9% in the assay with BT-549; 18.6% in the assay on OVCAR-5; 47.5% in the assay on OVCAR-3; 29.3% in the assay with SF-268.

As to `COc1cc2oc(-c3cccc(C(=O)Nc4ccccc4)c3)cc(=O)c2c(OC)c1OC`, the inhibition of growth at 10 µM in the assay on NCI/ADR-RES was 18.2%; in the assay with NCI-H226, 12.7%; with OVCAR-8, 34.9%; in the assay on RXF 393, 24.9%; with PC-3, 29%; in the assay on K562, 29.6%. The inhibition of growth at 10 µM with HCC 2998 was 1.29%; with SK-MEL-5, 35.3%; in the assay on UACC-62, 29.8%; in the assay with MDA-MB-435 it was 8.87%; in the assay with HL-60(TB) it was 12.7%; in the assay with DU-145, 12.2%. In addition, the inhibition of growth at 10 µM with HCT-116 is 18.3%; with SNB-19 it was 4.37%; in the assay on BT-549, 24.2%; with OVCAR-5 it was 16.2%; in the assay with OVCAR-3 it was 12.3%; with SF-268 it was 16.7%.

Regarding `COc1ccc(NC(=O)c2cccc(-c3cc(=O)c4c(O)c(OC)c(OC)cc4o3)c2)cc1`, the inhibition of growth at 10 µM with NCI/ADR-RES stood at 14.7%; in the assay on NCI-H226, 8.07%; in the assay on OVCAR-8, 19.4%; in the assay on RXF 393, 8.01%; in the assay with PC-3, 13.8%; in the assay on K562 it was 8.23%. In addition, the inhibition of growth at 10 µM in the assay on HCC 2998 is -1.16%; in the assay with SK-MEL-5, 8.61%; in the assay with UACC-62 it was 18.9%; with MDA-MB-435 it was -5.05%; in the assay on HL-60(TB), -29.7%; with DU-145 it was 3.06%. Also, the inhibition of growth at 10 µM in the assay on HCT-116 was 29.5%; with SNB-19, 38.4%; in the assay on BT-549, 69%; with OVCAR-5, 2.51%; in the assay on OVCAR-3, 49.4%; with SF-268, 45.4%.

Turning to `Cc1ccc(NC(=O)c2ccc(CN3CCN(C)CC3)cc2)cc1Nc1nccc(-c2cccnc2)n1` [IMATINIB], the inhibition of growth at 10 µM is -0.5% in the assay with NCI/ADR-RES; 10.6% in the assay with NCI-H226; 8.4% in the assay with OVCAR-8; 5.7% with RXF 393; 10.6% with PC-3; -22% in the assay with HCC 2998. Also, the inhibition of growth at 10 µM in the assay with SK-MEL-5 is 22.3%; in the assay with UACC-62, 7.7%; with MDA-MB-435, 7.4%; with HL-60(TB), -6.8%; in the assay with DU-145, 14.4%; in the assay with HCT-116 it was 18.6%. Also, the inhibition of growth at 10 µM is -12.2% with SNB-19; -5% with BT-549; -22.8% in the assay with OVCAR-5; -10.3% in the assay with OVCAR-3; -3.8% in the assay with SF-268.
